In the array DNA melting data of Ke et al. (doi:10.1101/2024.01.08.574731):

Experiments:
[1] = melting temperature; fluorescence melt of hairpins on a sequencing array, two-state fit, raised by 9.35 °C to match UV melts; conditions: sodium 0.088 M
Procedure, shortened: (§1)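 Library hairpins on a sequenced MiSeq flow cell carried annealed Cy3 and quencher oligos, and their Cy3 fluorescence was imaged in 50 mM Na-HEPES pH 8.0 with 25 mM NaCl, in 2.5 °C steps up to 60 °C. Signals were normalised to Cy3 before quenching and to control constructs. Melting temperature and folding enthalpy were obtained from bootstrapped two-state fits, combined by inverse-variance weighting across four replicates, and the fitted temperatures were then raised by 9.35 °C to match UV melts.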

[2] = folding enthalpy; higher = less favourable; fluorescence melt of hairpins on a sequencing array, two-state fit; conditions: sodium 0.088 M
Procedure, shortened: as §1

Sequence | Tm [1] [°C] | folding enthalpy [2] [kcal/mol]
GATCAAGTTCTTGATC ((((((....)))))) | 49.7 | -38.6
GCACCGCGAAAGCCCTGC (((..((....))..))) | 28.2 | -7.23
GATCCGAGACCGGATC ((((((....)))))) | 54.4 | -36.6
GGCTACGAAAGTAGGGCC ((((((....)))..))) | 47.1 | -15.7
GTTCGGAAACGAAC (((((....))))) | 56 | -25.9
GAAGGTGCGAAAGCATTC (((..(((....)))))) | 18.4 | -6.16
GAGCCGGGAAACTGGCTC (((((.(....).))))) | 63.3 | -36.2
CGAGCGCGGAAACGCTCG (((..(((....)))))) | 68.5 | -29.8
GATCGCGAAAGCGTGATC ((((((....)))..))) | 42.8 | -14.3
GTCTCCCGAAAGGGTGAC (((.(((....))).))) | 56.5 | -31.1
GATCTCACAAGAGATC ((((((....)))))) | 53.7 | -38.7
GTACAGGCGAAAGCCTAC (((..(((....)))))) | 34.9 | -8.61
GATCCACTCTTGGATC ((((((....)))))) | 51 | -35.1
GAGAACCGAAAGGTACTC (((.(((....))).))) | 50.7 | -34.9
GCCGGTTCGAAAGAAGGC (((..(((....)))))) | 38.8 | -22.8
GCGTAGCGAAAGCGAGGC ((.(.((....)).).)) | 46.6 | -7.75
GTGGCCGAAAGGCCCAC ((((((....))).))) | 57.5 | -10.5
GACTGAGGAAACTCGGTC (((.(((....))).))) | 50.4 | -41.1
GATCCGGGAAACCAGATC ((((.((....)).)))) | 35.6 | -27.8
AGTCCGAAAGGACT (((((....))))) | 68.1 | -18.7
GGTGAAGGAAACTTCGTC (..((((....))))..) | 26.6 | -12
GATCAGGATCTGATC ((((((...)))))) | 48 | -32.1
GTAGGGGGAAACCCTTGC (.(.(((....))).).) | 31.9 | -13.2
GTCGTGAAAACGAC (((((....))))) | 60.8 | -30.5

Sequence | Tm [1] [°C] | folding enthalpy [2] [kcal/mol]
GGGTGTCGAAAGACCCCC (((.(((....))).))) | 56.4 | -24.2
GTTGTGCGAAAGCAAAAC (((.(((....))).))) | 48.7 | -24
TGGCTGAAAAGCCA (((((....))))) | 57.9 | -18.4
GCTCCTCGAAAGAGAAGC (((.(((....))).))) | 46.1 | -29.4
GCCCCCGAAAGGGACGGC ((((((....)))..))) | 50.9 | -21
GAGTAGCGAAAGCTCTC (((.(((....)))))) | 46.2 | -17.8
GTATGCGAAAGCAGATAC ((((((....)))..))) | 36.7 | -12.9
GATCAATATATTGATC ((((((....)))))) | 49.1 | -47.1
GGGGACGAAAGTCGCCC ((((((....))).))) | 64.9 | -13.9
GTCCTGGGAAACCAGGGC (.(((((....))))).) | 56.9 | -35.5
GATCTAGCAGTAGATC ((((((....)))))) | 43.2 | -31.2
GATGTTGCGAAAGCAATC (((..(((....)))))) | 32.7 | -10.9
GAAGACGAAAGTCAATTC ((((((....)))..))) | 32.9 | -15.5
GGAGCGGGAAACCGCCCC ((.((((....)))).)) | 56.7 | -16.3
GGGGCTGCGAAAGCACCC (((..(((....)))))) | 62.5 | -24.5
GCAGTTGGAAACAACTAC (.(((((....))))).) | 37.5 | -17.1
GGTTCCGGAAACGAAACC ((((.((....)).)))) | 42.9 | -24.8
GTGTCGGGAAACTGGCAC (((.(.(....).).))) | 45.9 | -29.2
GGTCCCGAAAGGGAGACC ((((((....)))..))) | 51.4 | -17
GATCAGCGCACTGATC ((((((....)))))) | 52.5 | -40.4
GTTTGAGGAAACTCAGAC ((.((((....)))).)) | 39 | -23.4
GATCGCAGACGCGATC ((((((....)))))) | 67.8 | -30.9
GGCTTCTCGAAAGAGGCC (((..(((....)))))) | 47.1 | -24.4
GTGGCGCCGAAAGGCCAC (((..(((....)))))) | 57.8 | -13.8

Sequence | Tm [1] [°C] | folding enthalpy [2] [kcal/mol]
GATCTGCTAGCAGATC ((((((....)))))) | 60.9 | -48.5
GGCGTCGAAAGACGTGCC ((((((....)))..))) | 51.1 | -12
GGCTGCGAAAGCACAGCC ((((((....)))..))) | 57.8 | -25.6
CGGGCACGGAAACGTCCG (((..(((....)))))) | 38.9 | -19.9
GAGATCGGAAACGATTTC ((.((((....)))).)) | 42.3 | -26.8
GGGATGTCGAAAGACCCC (((..(((....)))))) | 44.9 | -18.8
GGTTCAGGAAACTGGATC (.(.(((....))).).) | 30 | -10.2
GTACACCCGAAAGGGTAC (((..(((....)))))) | 33 | -9.29
GTGTCGGGAAACCGGTAC ((..(((....)))..)) | 37.6 | -22.7
GACACAGGAAACTGTACC (..((((....))))..) | 25.1 | -11.1
GCGACTGCGAAAGCACGC (((..(((....)))))) | 48.8 | -15.3
GCCTTACGAAAGTAGGGC (((.(((....))).))) | 57.3 | -37.1
GATCGTTACGACGATC ((((((....)))))) | 57.1 | -39.9
GATCCCATCCGGGATC ((((((....)))))) | 64.2 | -36.8
GTGCTCGAAAGAGTCAC ((((((....))).))) | 49.7 | -26.7
GAGCCCGAAAGGGTACTC ((((((....)))..))) | 43.1 | -13.1
GATCCCTAAAGGGATC ((((((....)))))) | 60.6 | -36.5
GCGGTAGCCGC ((((...)))) | 61.2 | -11.8
GCCCATGGAAACATGAGC ((.((((....)))).)) | 43.1 | -27.9
GGACGCGGAAACACGCCC ((.((.(....).)).)) | 34.3 | -18.9
GATCCCAGTGGGGATC ((((((....)))))) | 62.3 | -32.7
GCGGCGTCCCGC ((((....)))) | 56.7 | -14.5
CGCGGACGATCCGCG ((((((...)))))) | 63.2 | -35.3
GTAACAGGAAACTGTCAC ((.((((....)))).)) | 30.7 | -15.5

Sequence | Tm [1] [°C] | folding enthalpy [2] [kcal/mol]
GCCTGTCCGAAAGGAGGC (((..(((....)))))) | 46.6 | -19.2
GCGCCACCGAAAGGTCGC (((..(((....)))))) | 51.4 | -23.5
GATCCTTTGAAGGATC ((((((....)))))) | 52.4 | -36
GATCATCCTATGATC ((((((...)))))) | 48.3 | -33.1
GCGACCATCGC ((((...)))) | 46.4 | -17.6
GTGGTCGGAAACAACCAC (((((.(....).))))) | 45.4 | -29.4
GATCATTGTCATGATC ((((((....)))))) | 46.2 | -31.7
GTCAGCGAAAGCTTCGAC ((((((....)))..))) | 32.3 | -12
GTGATCGGAAACGGTCAC ((((.((....)).)))) | 55 | -42.8
GTGGATACGAAAGTACAC (((..(((....)))))) | 36.8 | -13.5
GCATGGGGAAACCTGTGC (((..((....))..))) | 44.3 | -30.3
CGAGCGGAAACGCGATCG ((((((....)))..))) | 47 | -12.1
GCCCCCGAAAGGGTCGGC ((((((....)))..))) | 50.4 | -17.1
GGTTCCGAAAGGAGAACC ((((((....)))..))) | 45.1 | -24.5
GATCATGTACATGATC ((((((....)))))) | 56.5 | -40.7
GTCACTCGAAAGAGGGAC (((.(((....))).))) | 60.9 | -50.4
GTCAACGAAAGTTCAGAC ((((((....)))..))) | 28.3 | -11.4
GTATAGCCGAAAGGCTAC (((..(((....)))))) | 36.4 | -7.94
GATCGCCCAGCGATC ((((((...)))))) | 67.4 | -32.1
GATCTGCGTTCAGATC ((((((....)))))) | 48.8 | -37.5
GGAGTAACGAAAGTTTCC (((..(((....)))))) | 30.7 | -16.6
